From ChEMBL document CHEMBL1139431, “Synthesis of both enantiomers of hydroxypipecolic acid derivatives equivalent to 5-azapyranuronic acids and evaluation of their inhibitory activities against glycosidases” (Bioorg Med Chem, 2008)

Columns and labels:
[1] = species on record: Bos taurus; assay: Inhibition of bovine liver beta-glucuronidase at 1000 uM
Procedure, shortened: (§1)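 Enzyme from bovine liver, run at pH 5.0. A p-nitrophenyl glycoside substrate (2 mM) is used in a 1 mL reaction with an appropriate amount of enzyme. Termination is by 2 mL of 400 mM Na₂CO₃, with spectrophotometric detection of liberated p-nitrophenol at 400 nm.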

[2] = Inhibition of bovine kidney beta-N-acetylglucosaminidase at 1000 uM; type: functional; settings: Bos taurus
Procedure, shortened: (§2)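 β-N-Acetylglucosaminidase from bovine kidney, pH 4.5. The substrate is a p-nitrophenyl glycoside at 2 mM, with an appropriate amount of enzyme in a 1 mL mixture. The reaction is quenched with 2 mL of 400 mM Na₂CO₃, and p-nitrophenol is measured at 400 nm.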

[3] = Inhibition of bovine liver beta-glucuronidase; parameters: species or system Bos taurus; procedure, shortened: as §1
[4] = Inhibition of Escherichia coli beta-glucuronidase
Procedure, shortened: (§3)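 E. coli β-glucuronidase assayed at pH 6.8 in a 1 mL mixture containing 2 mM p-nitrophenyl glycoside substrate and an appropriate amount of enzyme. The reaction is stopped with 2 mL of 400 mM Na₂CO₃, and released p-nitrophenol is read at 400 nm.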

[5] = tested on: Beta-hexosaminidase (Homo sapiens); assay: Inhibition of human Placental beta-N-acetylglucosaminidase at 1000 uM
[6] = tested on: Escherichia coli; assay: Inhibition of Escherichia coli beta-glucuronidase at 1000 uM; procedure, shortened: as §3
[7] = biological target: T1, Alpha-N-acetylgalactosaminidase (Gallus gallus) (UniProt Q90744); assay: Inhibition of chicken liver alpha-N-acetylgalactosaminidase at 1000 uM
T1 sequence (whole entry): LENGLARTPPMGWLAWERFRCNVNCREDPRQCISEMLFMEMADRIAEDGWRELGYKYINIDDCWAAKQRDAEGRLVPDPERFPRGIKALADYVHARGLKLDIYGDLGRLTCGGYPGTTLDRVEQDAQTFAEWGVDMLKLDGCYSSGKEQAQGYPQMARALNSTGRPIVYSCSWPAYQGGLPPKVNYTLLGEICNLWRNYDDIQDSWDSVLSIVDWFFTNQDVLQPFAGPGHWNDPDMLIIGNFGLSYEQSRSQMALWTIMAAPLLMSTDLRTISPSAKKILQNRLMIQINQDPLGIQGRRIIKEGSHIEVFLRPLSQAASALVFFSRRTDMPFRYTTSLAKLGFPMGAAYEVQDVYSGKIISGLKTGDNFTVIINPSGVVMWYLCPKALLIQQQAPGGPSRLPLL
Procedure, shortened: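 Chicken liver α-N-acetylgalactosaminidase at pH 4.0. The reaction (1 mL) holds 2 mM p-nitrophenyl glycoside and an appropriate amount of enzyme. It is stopped by 2 mL of 400 mM Na₂CO₃, and p-nitrophenol release is quantified at 400 nm.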

[8] = Inhibition of bovine kidney beta-N-acetylglucosaminidase; parameters: species or system Bos taurus; procedure, shortened: as §2
[9] = biological target: Beta-hexosaminidase (Homo sapiens); assay: Inhibition of human Placental beta-N-acetylglucosaminidase

Work on `O=C(O)[C@H]1NC[C@H](O)[C@@H](O)[C@@H]1O` yielded an inhibition [1] of 95%, an inhibition at 1000 µM [2] of 13% and an IC50 [3] of 70 µM. The IC50 [4] was 215 µM, the Ki [4] was 400 µM and the inhibition [5] was 43%. For the same compound, the inhibition [6] was 72% and the inhibition [7] was 0.2%.

Work on `O=C(O)[C@@H]1NC[C@@H](O)[C@H](O)[C@H]1O` yielded an inhibition [1] of 2.7%, an inhibition at 1000 µM [2] of 11% and an inhibition [5] of 50%. The inhibition [6] was 5.4% and the inhibition [7] was 1.3%.

For `O=C(O)[C@@H]1NC[C@H](O)[C@H](O)[C@H]1O`, the inhibition [1] was 12%, the inhibition at 1000 µM [2] was 18% and the inhibition [5] was 39%. It also gave an inhibition [6] of 2.6% and an inhibition [7] of 4.4%.

`O=C(O)[C@@H]1NC[C@H](O)[C@@H](O)[C@H]1O` showed an inhibition [1] of 6.8%, an inhibition at 1000 µM [2] of 27% and an inhibition [5] of 42%. It also gave an inhibition [6] of 5.2% and an inhibition [7] of 4%.

For `O=C(O)[C@@H]1NCCC[C@H]1O`, the inhibition [1] was 0.62%, the inhibition at 1000 µM [2] was 32% and the inhibition [5] was 25%. It also gave an inhibition [6] of 20% and an inhibition [7] of 1.3%.

For `O=C(O)[C@H]1NC[C@@H](O)[C@@H](O)[C@@H]1O`, the inhibition [1] was 14%, the inhibition at 1000 µM [2] was 0.5% and the inhibition [5] was 28%. For the same compound, the inhibition [6] was 1% and the inhibition [7] was 3.8%.

In the case of `O=C(O)[C@@H]1NC[C@@H](O)[C@H](O)[C@@H]1O`, the inhibition [1] is reported as 7.1%, the inhibition at 1000 µM [2] is reported as 0.5% and the inhibition [5] is reported as 0.8%. For the same compound, the inhibition [6] was 6.3% and the inhibition [7] was 10%.

`O=C(O)[C@H]1NC[C@H](O)[C@@H](O)[C@H]1O` gave an inhibition [1] of 87%, an inhibition at 1000 µM [2] of 1.9% and an IC50 [3] of 86 µM. The inhibition [5] was 2.6%, the inhibition [6] was 21% and the inhibition [7] was 31%.

With `O=C(O)[C@H]1NC[C@@H](O)[C@H](O)[C@H]1O` the inhibition [1] was 17.5%, the inhibition at 1000 µM [2] was 4.8% and the inhibition [5] was 6.3%. It also gave an inhibition [6] of 2.6% and an inhibition [7] of 4.2%.

In the case of `O=C(O)[C@@H]1NCC=C[C@@H]1O`, the inhibition [1] is reported as 10%, the inhibition at 1000 µM [2] is reported as 0.8% and the inhibition [5] is reported as 14%. For the same compound, the inhibition [6] was 0.9% and the inhibition [7] was 1.3%.

For `O=C(O)[C@@H]1NC[C@@H](O)[C@@H](O)[C@H]1O`, the inhibition [1] was 3.1%, the inhibition at 1000 µM [2] was 10% and the inhibition [5] was 26%. It also gave an inhibition [6] of 1.3% and an inhibition [7] of 8.2%.

In the case of `O=C(O)[C@H]1NC[C@H](O)[C@H](O)[C@@H]1O`, the inhibition [1] is reported as 2.1%, the inhibition at 1000 µM [2] is reported as 14% and the inhibition [5] is reported as 26%. The inhibition [6] was 0.6% and the inhibition [7] was 4.5%.

`O=C(O)[C@H]1NCCC[C@@H]1O` showed an inhibition [1] of 0.89%, an inhibition at 1000 µM [2] of 38% and an inhibition [5] of 36%. It also gave an inhibition [6] of 31% and an inhibition [7] of 5.2%.

`O=C(O)[C@H]1NCC=C[C@H]1O` showed an inhibition [1] of 8.6%, an inhibition at 1000 µM [2] of 7.3% and an inhibition [5] of 17%. The inhibition [6] was 3.3% and the inhibition [7] was 0.2%.

With `O=C(O)[C@H]1NC[C@H](O)[C@H](O)[C@H]1O` the inhibition [1] was 8.8%, the inhibition at 1000 µM [2] was 5.5% and the inhibition [5] was 7.6%. For the same compound, the inhibition [6] was 2.3% and the inhibition [7] was 21%.

For `O=C(O)[C@@H]1NC[C@H](O)[C@@H](O)[C@@H]1O`, the inhibition [1] was 15.8%, the inhibition at 1000 µM [2] was 4.4% and the inhibition [5] was 5.4%. The inhibition [6] was 4.2% and the inhibition [7] was 3.4%.

For `O=C(O)[C@@H]1NC[C@@H](O)[C@@H](O)[C@@H]1O`, the inhibition [1] was 9.4%, the inhibition at 1000 µM [2] was 1.7% and the inhibition [5] was 2.1%. It also gave an inhibition [6] of 1.2% and an inhibition [7] of 7.2%.

`O=C(O)[C@H]1NCC=C[C@@H]1O` gave an IC50 [8] of 720 µM, an inhibition [1] of 19% and an inhibition at 1000 µM [2] of 58%. For the same compound, the inhibition [5] was 60%, the inhibition [6] was 2% and the inhibition [7] was 25%. It also gave an IC50 [9] of 750 µM.

Work on `O=C(O)[C@H]1NCCC[C@H]1O` yielded an inhibition [1] of 0.18%, an inhibition at 1000 µM [2] of 20% and an inhibition [5] of 30%. It also gave an inhibition [6] of 24% and an inhibition [7] of 2.5%.

`O=C(O)[C@@H]1NCCC[C@@H]1O` showed an inhibition [1] of 15%, an inhibition at 1000 µM [2] of 47% and an inhibition [5] of 46%. For the same compound, the inhibition [6] was 23% and the inhibition [7] was 3.2%.

`O=C(O)[C@H]1NC[C@@H](O)[C@H](O)[C@@H]1O` showed an inhibition [1] of 20%, an inhibition at 1000 µM [2] of 17% and an inhibition [5] of 42%. The inhibition [6] was 1.1% and the inhibition [7] was 11%.

Compound `O=C(O)[C@@H]1NCC=C[C@H]1O` has an inhibition [1] of 0.2%, an inhibition at 1000 µM [2] of 15% and an inhibition [5] of 14%. The inhibition [6] was 0.9% and the inhibition [7] was 3.2%.
